# hDAT+cocaine – changed hDAT dopamine uptake under cocaine IC80, either direction, primary screen, cocaine antagonist project, cell-based, LLC-PK1 hDAT, [14C]-dopamine uptake, MLSMR | Sodium-dependent dopamine transporter (Homo sapiens), Q01959 | LLC-PK1 hDAT cells, [14C]-dopamine uptake with cocaine IC80; actives deviate in either direction | B-score at 10 µM | 110,000 compounds, 1.3% hits | AID 449768, 2010;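 active = Z score or B-score, a plate-position-corrected score, falls beyond the plate's 99.7% confidence bounds, in either direction; inactive = both scores lie inside the 99.7% bounds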;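 also: scored against the spread of the other compound wells on the same plate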
# D1 mod – D1 CRE-luciferase signal change, two-sided – cell-based, HEK293 D1, dopamine EC30, D1 allosteric modulator project, primary screen. D(1A) dopamine receptor (Homo sapiens), P21728. dopamine EC30 potentiation; actives deviate in either direction. B-score at 10 µM. AID 641, 2007. 58,000 compounds, 5.9% hits;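 active = luminescence count or its row- and column-corrected plate score outside the 99.7% band of the plate's sample wells, on either side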
# Target sequence (P21728 whole entry, looked up): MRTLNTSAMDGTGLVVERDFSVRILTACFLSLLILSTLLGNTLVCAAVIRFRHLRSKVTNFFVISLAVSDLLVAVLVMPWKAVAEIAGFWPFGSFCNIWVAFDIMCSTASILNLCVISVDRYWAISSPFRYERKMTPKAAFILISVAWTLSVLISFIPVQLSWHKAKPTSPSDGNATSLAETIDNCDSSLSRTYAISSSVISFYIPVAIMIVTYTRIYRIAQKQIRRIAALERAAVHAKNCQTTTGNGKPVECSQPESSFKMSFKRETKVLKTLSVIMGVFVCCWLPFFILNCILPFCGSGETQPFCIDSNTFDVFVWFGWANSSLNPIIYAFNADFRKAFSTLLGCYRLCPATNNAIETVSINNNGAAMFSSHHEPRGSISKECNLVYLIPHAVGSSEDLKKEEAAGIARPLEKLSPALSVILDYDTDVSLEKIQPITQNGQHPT
# AP ELISA ortho – alternative complement pathway inhibitors, primary screen, biochemical, ELISA, human serum, orthogonally pooled compounds. LPS-coated ELISA, C3 deposition; tested in compound mixtures. 62,000 compounds, 0.08% hits. AID 1235, 2008. inhibition, % at 5 µM;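 active = inhibition above 30% in each of the two pooled mixtures holding the compound, so the lower value exceeds 30%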;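 also: 0% = serum in Mg-EGTA without compound and 100% = EDTA serum blank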
#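 Assay system: Human serum alternative complement pathway, C3 deposition on LPS-coated wells | Incubation: 1 h serum-compound exposure at 37 °C | Doses: 5 µM per compound in ten-compound mixtures | Read-out: Percent inhibition | Technique: ELISA with HRP anti-human C3 antibody, TMB substrate, absorbance 450 nm | Replication: Two pool placements per compound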
# HEK293 NFkB inh – inhibitors of PMA/ionomycin-induced NF-kB reporter, primary screen, antigen receptor NF-kB inhibitor project, cell-based, HEK-293 luciferase reporter, luminescence; HEK-293 NF-kB luciferase reporter; 62,000 compounds, 0.21% hits; inhibition, % at 3 µM;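 active = inhibition above the mean of all tested compounds plus 3 SD, cut at about 40% in these data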;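 also: 0% = stimulated DMSO wells and 100% = 10 µM reference inhibitor 5653914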
#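 System: NF-kB luciferase reporter HEK-293 cells | Replication: Single test | Control set: DMSO vs reference inhibitor | Evaluation: % inhibition | Schedule: 1 h pretreatment, 16 h stimulation, 37 °C | Probe or stimulus: PMA with ionomycin | Compound dosing: One dose, 3 µM | Detection: Luciferase luminescence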
# Ec RNAP inh – E. coli RNAP inhibitors, biochemical; E. coli RNA polymerase, fluorescence transcription assay; DNA-directed RNA polymerase subunit beta (Escherichia coli (strain K12)), P0A8V2; inhibition, %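 (tested at 10 µM)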; AID 559, 2006; 62,000 compounds, 0.2% hits; in the data active = inhibition above about 20%;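 also: 0% = enzyme without compound and 100% = no enzyme blank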
# D1 mod confirm – D1 receptor positive allosteric modulators, retest, confirmation, cell-based, HEK293 D1, CRE-luciferase, duplicate; dopamine EC30 potentiation; stronger effect = higher value; shares compounds with D1 mod; 2,200 compounds, 88% hits; luminescence at 10 µM;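 active = luminescence in either of two replicates above the same-plate mean plus 3 SD of the low-dose dopamine control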
# D1 ag no DA – D1 receptor agonism without dopamine, confirmation, mechanism study for D1 allosteric modulator project, cell-based, HEK293 D1, CRE-luciferase, secondary assay 1; luminescence at 10 µM; luminescence, no dopamine; stronger effect = higher value; AID 646, 2007; shares compounds with D1 mod; 1,900 compounds, 0.8% hits; in the data active = luminescence above about 3900
# Isoprot counter – isoproterenol response counter-screen activity for D1 modulators | shares compounds with D1 mod | HEK293 D1 CRE-luciferase, isoproterenol EC30 counter-screen | calls only at 10 µM | 2,200 compounds, 63% hits | AID 647;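 active = luminescence in either replicate above plate mean of wells with a partly effective reference agonist dose plus 3 SD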;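 also: isoproterenol raises cAMP through native beta-adrenoceptor Gs so signal bypasses D1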
# An asterisk follows results filed as active; i = inactive; . = no result given; + = active, no number. The entries come from a sample that favours hits as a whole.
SMILES,hDAT+cocaine,D1 mod,AP ELISA ortho,HEK293 NFkB inh,Ec RNAP inh,D1 mod confirm,D1 ag no DA,Isoprot counter
CCCc1cc(Nc2cccc(OC)c2)n2ncnc2n1,-0.48,5.2*,11,15,11,10608*,.,+
Cc1ccc(OCCN2C(=O)OC(C)(C)C2(C)O)cc1 (stereo unspecified),-0.21,5.5*,27,-18,0,7404*,1572,i
COC(=O)CCC(=O)NC(=S)Nc1cc(Cl)ccc1Cl,-1.2,.,.,.,.,.,.,.
CCCNC(=O)CSc1nnc(C)s1,-0.21,.,.,.,.,.,.,.
Cc1ccc(C(=O)Nc2cccc(C(F)(F)F)c2)cc1Nc1ncnc2nc[nH]c12,0.95,.,.,.,.,.,.,.
COc1cc(C2C3C(=O)N(c4ccccc4)C(=O)C3ON2c2ccccc2)cc(OC)c1OC (stereo unspecified),0.43,0.53,2,10,12,.,.,.
Clc1ccc2[nH]c(-c3ccccc3)cc2c1,-0.12,.,.,.,.,.,.,.
CCCc1cc(Nc2cccc(OCC)c2)n2ncnc2n1,0.2,3.2*,-16,8,7,11224*,1788,+
CCCC(=O)OCC(=O)Nc1cc(C(C)(C)C)nn1-c1ccccc1,-1.2,4.7*,-15,4,-2,6968*,.,i
Cn1c(N)c(C(=O)COC(=O)c2cc(C3CC3)nc3ccccc23)c(=O)n(Cc2ccccc2)c1=O,1.5,.,.,.,.,.,.,.
Cc1nc(CSc2nnc3scc(-c4ccc(Cl)cc4)n23)cs1,0.18,13*,-3,-1,8,18280*,.,+
Cc1csc2c(C#N)c(=O)c3c(n12)CCC3,-0.8,4.4*,0,6,12,6564*,1476,i
COC(=O)CSC1=C(C#N)C(c2cccc(OC)c2)CC(=O)N1 (stereo unspecified),-0.99,1.9*,2,8,13,5484,1664,i
COc1ccc(CN(CCN(C)C)c2ccccn2)cc1,0.011,5.2*,17,.,8,3680,1484,i
CSC1=NC(NCCCO)c2c(sc3c2CC(C)(C)OC3)N1 (stereo unspecified),0.41,3.9*,17,8,0,11400*,1504,i
CCN1CCN(CCNC(=O)c2ccc(CS(=O)(=O)c3ccccc3C)o2)CC1,-0.24,0.38,12,14,5,.,.,.
O=C(Nc1ccc(F)cc1)N1CCOCC1,-0.93,5.4*,10,1,1,5328,1472,i
O=C(CCc1nc2ccccc2[nH]c1=O)OCC(=O)c1cccc2ccccc12,-0.044,.,.,.,.,.,.,.
CN(Cc1ccccc1)c1nc2c(c(=O)[nH]c(=O)n2C)n1C,0.3,-0.12,.,5,.,.,.,.
CCCCCCCCCCCCN1[C@@H](CC(=O)O)c2cc(F)ccc2S1(=O)=O,-1,.,.,.,.,.,.,.
C=CCn1c2ccccc2c2nnc(SCC(=O)NC(C(=O)OC)C(C)C)nc21 (stereo unspecified),0.61,4.4*,7,18,9,7244*,1452,i
CC(C)OC(=O)CSc1nnc(-c2cnccn2)n1-c1ccc(Cl)cc1,-1.5,3.4*,17,21,3,11484*,1664,i
CC(=O)Nc1ccc(NC(=O)CN(C)CCC#N)cc1,-0.051,-0.00013,6,6,8,.,.,.
Brc1ccccc1Cn1c(-c2cncs2)nc2ccccc21,-0.19,10*,12,7,5,19056*,1708,+
C=CCN1C(=O)c2oc3ccccc3c(=O)c2C1c1ccc(O)c(OC)c1 (stereo unspecified),.,8.1*,13,22,1,10008*,.,i
SMILES,hDAT+cocaine,D1 mod,AP ELISA ortho,HEK293 NFkB inh,Ec RNAP inh,D1 mod confirm,D1 ag no DA,Isoprot counter
O=C(Nc1cccnc1)c1cnn2c(C(F)F)cc(C3CC3)nc12,0.0083,5*,15,3,-3,16636*,1580,+
COc1ccc(-c2noc(CSc3ccccc3)n2)cc1OC,2.1,9.4*,-10,-4,8,8800*,1600,+
CC1CN(C2CCN(S(=O)(=O)Cc3ccccc3)CC2)CC(C)O1 (stereo unspecified),-0.39,0.64,.,.,8,.,.,.
CCOC(=O)C1=C(C)Nc2ncnn2C1/C=C/c1ccccc1 (stereo unspecified),1.7,2.8*,17,12,1,11572*,1448,+
Cn1c(NC(=O)c2cccc(C(F)(F)F)c2)cc(=O)n(C)c1=O,-0.59,7*,7,11,10,17760*,1560,+
CCN(CC)c1ncccc1C(=O)NCc1cccs1,-0.41,7.6*,.,6,.,13524*,1416,+
COc1ccc(-c2cc(C(=O)NCc3cccnc3)no2)cc1,1,-1.4,18,-3,6,.,.,.
O=c1c2ccccc2[nH]c(=S)n1Cc1cccnc1,1.1,1.9,2,18,3,.,.,.
Cc1cc(C(=O)NCCCN2CCN(c3cc(Cl)ccc3C)CC2)n(-c2ccccc2)n1,-0.3,.,.,.,.,.,.,.
COc1ccc(C(=O)Nc2cccc(-c3nc4ncccc4o3)c2C)cc1,1.8,.,.,.,.,.,.,.
Cn1c(SCC(N)=O)nnc1C1CCN(C(=O)NC2CCCCC2)CC1,-0.52,0.06,-10,10,-6,.,.,.
Cc1cc2nc(-c3ccc(NC(=O)C(C)C)cc3)oc2cc1C,.,5.8*,10,-68,-1,3212,1136,i
CCn1c(=O)c2c(n3cnnc13)-c1ccccc1CC21CCCCC1,-0.0052,26*,20,7,1,16572*,1652,+
CC1(c2nnc(-c3ccccc3)o2)CC(c2ccncc2)=NO1 (stereo unspecified),-1.8,.,.,.,.,.,.,.
CC(=O)Nc1cccc(Oc2cc(C#N)c(C#N)cc2N2CCCCCC2)c1,0.035,9.1*,-14,13,17,11784*,.,+
CC(C)(O)c1ccccc1CC[C@@H](SCC1(CC(=O)O)CC1)c1cccc(/C=C/c2ccc3ccc(Cl)cc3n2)c1,2.5,.,.,.,.,.,.,.
C[N+](C)(C)C(Cc1ccccc1)C(=O)[O-] (stereo unspecified),-0.038,.,.,.,.,.,.,.
c1ccc(C2(CNc3ccccn3)CCCC2)cc1,-1.1,.,.,.,.,.,.,.
Cc1cc(C)n2nc(SCC(=O)c3ccc[nH]3)nc2n1,1.2,0.67,-2,12,7,.,.,.

# Source: PubChem BioAssay
